# Reference: ChEMBL document CHEMBL2203222, “Mannich bases of scutellarein as thrombin-inhibitors: design, synthesis, biological activity and solubility” (Bioorg Med Chem, 2012)
# Columns and labels:
# Plasma [1] = experiment: Antithrombin activity in New Zealand white rabbit plasma assessed as fibrinogen content at 25 uM by coagulometer; type: functional, Oryctolagus cuniculus
# [2] = Solubility of the compound in water by UV-visible spectrophotometry; type: physicochemical
# [3] = Solubility of the compound in water by UV-visible spectrophotometry relative to scutellarein; type: physicochemical
# Plasma [4] = experiment: Antithrombin activity in New Zealand white rabbit plasma assessed as prothrombin time at 25 uM by coagulometer; type: functional, Oryctolagus cuniculus
# [5] = tested on: Radical scavenging activity; experiment: Antioxidant activity assessed as inhibition of DPPH radical by spectrophotometric analysis […]; type: functional
# Procedure, shortened: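 Sample in DMSO mixed with an equal volume of 0.2 mM ethanolic DPPH. Test compounds spanned […], alongside reference antioxidants and a DMSO control. Reaction ran 30 min at 25 °C, then absorbance was read at 517 nm on a microplate reader. Scavenging % = (1 − A_test/A_control) × 100, with A_control taken from DMSO alone.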
# Plasma [6] = experiment: Antithrombin activity in New Zealand white rabbit plasma assessed as activated partial thromboplastin time at 25 uM by coagulometer; type: functional, Oryctolagus cuniculus
# Plasma [7] = experiment: Antithrombin activity in New Zealand white rabbit plasma assessed as thrombin time at 25 uM by coagulometer; type: functional, Oryctolagus cuniculus
# [8] = Absolute bioavailability in po dosed Beagle dog; type: ADME, organism-based, Canis lupus familiaris; details: in vivo
SMILES,Activity (Plasma [1]) [g/L],solubility [2] [µM],fold change (FC) [3],PT (Plasma [4]) [s],IC50 [5] [µM],APTT (Plasma [6]) [s],TT (Plasma [7]) [s],bioavailability [8] [%]
CN(C)Cc1c(O)c(O)c(O)c2c(=O)cc(-c3ccc(O)cc3)oc12,5.56,8.58,1.23,7.45,26.5,34.23,12.58,–
CCN(CC)Cc1c(O)c(O)c(O)c2c(=O)cc(-c3ccc(O)cc3)oc12,5.36,7.71,1.11,7.55,25,34.62,12.63,–
CC(C)N(Cc1c(O)c(O)c(O)c2c(=O)cc(-c3ccc(O)cc3)oc12)C(C)C,5.54,7.97,1.15,7.47,30.1,34.52,11.75,–
O=c1cc(-c2ccc(O)cc2)oc2c(CN3CCOCC3)c(O)c(O)c(O)c12,5.26,11.6,1.67,7.84,30.9,35.48,14.48,–
CN1CCN(Cc2c(O)c(O)c(O)c3c(=O)cc(-c4ccc(O)cc4)oc23)CC1,5.46,7.28,1.05,7.71,32.5,35.42,14.4,–
CCN1CCN(Cc2c(O)c(O)c(O)c3c(=O)cc(-c4ccc(O)cc4)oc23)CC1,5.54,7.07,1.02,7.41,32.4,35.15,14.13,–
CCCCN1CCN(Cc2c(O)c(O)c(O)c3c(=O)cc(-c4ccc(O)cc4)oc23)CC1,5.56,9.11,1.31,7.4,32.7,35.01,13.45,–
O=c1cc(-c2ccc(O)cc2)oc2cc(O)c(O)c(O)c12 [SCUTELLAREIN],5.96,6.95,–,7.34,24,33.36,10.25,–
O=C(O)[C@H]1O[C@@H](Oc2cc3oc(-c4ccc(O)cc4)cc(=O)c3c(O)c2O)[C@H](O)[C@@H](O)[C@@H]1O [SCUTELLARIN],–,–,–,–,–,–,–,0.4
